Source: ChEMBL document CHEMBL4184291, “Discovery of N-arylpyrroles as agonists of GPR120 for the treatment of type II diabetes” (Bioorg Med Chem Lett, 2018)

How the values were obtained:
[1] = tested on: Mus musculus; test: Antidiabetic activity in diet-induced obese C57Bl/6 mouse model assessed as change in plasma glucose AUC at 0.1 mg/kg, po administered 30 mins prior to glucose challenge measured up to 90 mins post dose by OGTT; format: functional
How it was run: (§1)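 Diet-induced obese mice dosed orally at 0.1–3.0 mg/kg 30 min before an oral glucose load (time 0). Glucose followed from 30 min pre-glucose to 90 min post-glucose. Saxagliptin 1 mg/kg was the positive control.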

[2] = tested on: Cavia porcellus; test: Cardiotoxicity in guinea pig assessed as effect on PQ interval at 22.4 mg/kg; format: toxicity, organism-based; conditions: in vivo
[3] = Oral bioavailability in dog at 5 mg/kg by LC-MS/MS analysis; format: ADME, organism-based, Canis lupus familiaris; conditions: in vivo
[4] = tested on: Mus musculus; test: Antiobesity activity in diet-induced obesity C57Bl6/J mouse model assessed as basal glucose level in plasma at 10 mg/kg qd for 15 days measured on day 15 post 6 hrs fasting (reference value: 187 +/- 24 mg/dL); format: functional
[5] = Cmax in mouse at 14.6 mg/kg, po by LC-MS/MS analysis; format: ADME, organism-based; parameters: dose 14.6 mg/kg, route oral; conditions: in vivo
[6] = tested on: Mus musculus; test: Antidiabetic activity in po dosed diet-induced obese C57Bl/6 mouse model assessed as decrease in plasma glucose AUC administered 30 mins prior to glucose challenge measured up to 90 mins post dose by OGTT; format: functional, organism-based; how it was run: as §1
[7] = tested on: Mus musculus; test: Antiobesity activity in diet-induced obesity C57Bl6/J mouse model assessed as basal insulin level in plasma at 30 mg/kg qd for 15 days measured on day 15 post 6 hrs fasting (reference value: 16959 +/- 4943 pg/ml); format: functional
[8] = tested on: Mus musculus; test: Antidiabetic activity in diet-induced obese C57Bl/6 mouse model assessed as change in plasma glucose AUC at 0.3 mg/kg, po administered 30 mins prior to glucose challenge measured up to 90 mins post dose by OGTT; format: functional; how it was run: as §1
[9] = tested on: Mus musculus; test: Antiobesity activity in diet-induced obesity C57Bl6/J mouse model assessed as basal glucose level in plasma at 30 mg/kg qd for 15 days measured on day 15 post 6 hrs fasting (reference value: 187 +/- 24 mg/dL); format: functional
[10] = Half life in dog at 1 mg/kg, iv by LC-MS/MS analysis; format: ADME, organism-based, Canis lupus familiaris; conditions: in vivo
[11] = tested on: Mus musculus; test: Antiobesity activity in diet-induced obesity C57Bl6/J mouse model assessed as reduction in body weight at 30 mg/kg qd for 15 days measured on day 15 post 6 hrs fasting relative to control; format: functional; parameters: scale not given: the % may be the effect or the level left
[12] = Half life in dog at 5 mg/kg, po by LC-MS/MS analysis; format: ADME, organism-based, Canis lupus familiaris; conditions: in vivo
[13] = tested on: Mus musculus; test: Antidiabetic activity in diet-induced obese C57Bl/6 mouse model assessed as change in plasma glucose AUC at 3 mg/kg, po administered 30 mins prior to glucose challenge measured up to 90 mins post dose by OGTT; format: functional; how it was run: as §1
[14] = tested on: Cavia porcellus; test: Cardiotoxicity in guinea pig assessed as effect on QTcB interval at 22.4 mg/kg; format: toxicity, organism-based; conditions: in vivo
[15] = tested on: Mus musculus; test: Glucose lowering effect in GPR120 knock out mouse assessed as plasma glucose AUC at 10 mg/kg administered 30 mins prior to glucose challenge measured up to 90 mins post dose by ipGTT (reference value: 7319 mg/dL.min); format: functional, organism-based; parameters: time < 1.5 hr, dose 10 mg/kg
How it was run: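 Intraperitoneal glucose tolerance test in GPR120 knockout mice at 10 mg/kg. Wild-type mice were run in parallel, and glucose lowering was compared with vehicle-treated animals.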

[16] = molecular target: 5-hydroxytryptamine receptor 5A (Homo sapiens) (UniProt P47898); test: Displacement of […] from recombinant human 5-HT5A at 10 uM after 60 mins by scintillation counting method relative to control
[17] = tested on: Mus musculus; test: Antiobesity activity in diet-induced obesity C57Bl6/J mouse model assessed as final glucose level in plasma at 10 mg/kg qd for 15 days measured on day 15 post 6 hrs fasting (reference value: 184 +/- 30 mg/dL); format: functional
[18] = Protein binding in mouse plasma; format: ADME, cell-free; conditions: read-out: PPB (converted)
[19] = molecular target: Sodium-dependent noradrenaline transporter (Homo sapiens) (UniProt P23975); test: Displacement of [3H]nisoxetine from recombinant human norepinephrine transporter at 10 uM after 120 mins by scintillation counting method relative to control
[20] = molecular target: Free fatty acid receptor 1 (Homo sapiens, UniProt O14842); test: Agonist activity at human GPR40; format: functional
[21] = Protein binding in human plasma; format: ADME, cell-free; conditions: read-out: PPB (converted)
[22] = Plasma concentration in mouse at 3 mg/kg; format: ADME, organism-based; conditions: in vivo
How it was run: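 Plasma exposure for a 3 mg/kg oral dose in mice was predicted from the mouse PK study, not measured directly. It was expressed as ng/mL and converted to µM.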

[23] = tested on: Mus musculus; test: Antiobesity activity in diet-induced obesity C57Bl6/J mouse model assessed as change in plasma insulin level at 30 mg/kg qd for 15 days measured on day 15 post 6 hrs fasting; format: functional
[24] = Volume of distribution at steady state in dog at 1 mg/kg, iv by LC-MS/MS analysis; format: ADME, organism-based, Canis lupus familiaris; conditions: in vivo, read-out: Vdss
[25] = Protein binding in rat plasma; format: ADME, cell-free; conditions: read-out: PPB (converted)
[26] = AUClast in dog at 5 mg/kg, po by LC-MS/MS analysis; format: ADME, organism-based, Canis lupus familiaris; parameters: dose 5 mg/kg, route oral, time 0 - last; conditions: in vivo
[27] = Half life in mouse liver microsomes; format: ADME, microsome
[28] = molecular target: Cytochrome P450 2D6 (Homo sapiens, UniProt P10635); test: Inhibition of CYP2D6 (unknown origin); format: ADME
[29] = tested on: Mus musculus; test: Antiobesity activity in diet-induced obesity C57Bl6/J mouse model assessed as change in plasma glucose level at 10 mg/kg bid for 15 days measured on day 15 post 6 hrs fasting; format: functional
[30] = molecular target: Cytochrome P450 3A4 (Homo sapiens, UniProt P08684); test: Inhibition of CYP3A4 (unknown origin); format: ADME
[31] = tested on: Mus musculus; test: Antiobesity activity in diet-induced obesity C57Bl6/J mouse model assessed as basal insulin level in plasma at 10 mg/kg bid for 15 days measured on day 15 post 6 hrs fasting (reference value: 16959 +/- 4943 pg/ml); format: functional
[32] = Half life in rat at 10 mg/kg, po by LC-MS/MS analysis; format: ADME, organism-based; conditions: in vivo
[33] = Clearance in mouse at 1.15 mg/kg, iv by LC-MS/MS analysis; format: ADME, organism-based; conditions: in vivo
[34] = Half life in rat liver microsomes; format: ADME, microsome
[35] = tested on: Cavia porcellus; test: Cardiotoxicity in guinea pig assessed as effect on ECG morphology at 22.4 mg/kg; format: toxicity, organism-based; conditions: in vivo
[36] = molecular target: T1, Free fatty acid receptor 4 (Mus musculus, UniProt Q7TMA4); test: Agonist activity at recombinant mouse GPR120 expressed in HEK293 cells; format: functional, cell-based
T1 sequence (Q7TMA4 whole entry): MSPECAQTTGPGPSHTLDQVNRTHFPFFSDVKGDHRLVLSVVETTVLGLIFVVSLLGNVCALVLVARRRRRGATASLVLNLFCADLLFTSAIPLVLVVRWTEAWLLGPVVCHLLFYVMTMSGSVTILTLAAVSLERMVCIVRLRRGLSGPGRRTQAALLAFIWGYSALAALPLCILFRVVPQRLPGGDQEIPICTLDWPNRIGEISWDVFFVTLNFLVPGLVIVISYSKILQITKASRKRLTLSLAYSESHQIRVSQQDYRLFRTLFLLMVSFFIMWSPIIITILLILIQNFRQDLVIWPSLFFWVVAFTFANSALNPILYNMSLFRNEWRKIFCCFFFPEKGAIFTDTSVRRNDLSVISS

Cytochrome P450 2D6, sequence (P10635 whole entry): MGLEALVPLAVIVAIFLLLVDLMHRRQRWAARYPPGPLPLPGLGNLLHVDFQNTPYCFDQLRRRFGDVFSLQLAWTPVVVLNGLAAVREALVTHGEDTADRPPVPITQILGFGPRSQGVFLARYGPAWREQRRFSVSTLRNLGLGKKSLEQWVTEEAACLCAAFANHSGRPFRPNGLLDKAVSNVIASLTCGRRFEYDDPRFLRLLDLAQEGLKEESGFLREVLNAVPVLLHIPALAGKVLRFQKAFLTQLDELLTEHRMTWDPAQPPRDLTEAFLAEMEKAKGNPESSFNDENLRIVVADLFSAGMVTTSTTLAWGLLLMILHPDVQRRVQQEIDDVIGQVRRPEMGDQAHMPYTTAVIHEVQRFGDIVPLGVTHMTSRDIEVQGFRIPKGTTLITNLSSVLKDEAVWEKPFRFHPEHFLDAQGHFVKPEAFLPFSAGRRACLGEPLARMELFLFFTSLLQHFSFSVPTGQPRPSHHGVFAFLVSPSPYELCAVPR
Sodium-dependent noradrenaline transporter (Homo sapiens), sequence (P23975 whole entry): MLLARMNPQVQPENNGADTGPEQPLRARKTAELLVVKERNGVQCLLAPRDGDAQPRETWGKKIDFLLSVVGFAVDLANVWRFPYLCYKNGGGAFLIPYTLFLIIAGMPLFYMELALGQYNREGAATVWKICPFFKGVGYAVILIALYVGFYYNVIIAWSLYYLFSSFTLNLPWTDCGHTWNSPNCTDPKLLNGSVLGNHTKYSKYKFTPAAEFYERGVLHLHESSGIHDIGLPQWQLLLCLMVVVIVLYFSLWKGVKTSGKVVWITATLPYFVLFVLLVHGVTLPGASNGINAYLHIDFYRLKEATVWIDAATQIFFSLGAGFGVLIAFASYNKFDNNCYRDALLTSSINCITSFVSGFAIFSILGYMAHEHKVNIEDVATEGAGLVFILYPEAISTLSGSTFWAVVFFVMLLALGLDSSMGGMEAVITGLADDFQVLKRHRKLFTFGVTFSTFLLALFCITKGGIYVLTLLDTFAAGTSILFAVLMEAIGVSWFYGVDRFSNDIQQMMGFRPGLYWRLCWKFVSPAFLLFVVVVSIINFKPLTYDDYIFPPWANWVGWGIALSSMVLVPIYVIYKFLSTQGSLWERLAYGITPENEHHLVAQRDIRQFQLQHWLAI
Cytochrome P450 3A4, sequence (P08684 whole entry): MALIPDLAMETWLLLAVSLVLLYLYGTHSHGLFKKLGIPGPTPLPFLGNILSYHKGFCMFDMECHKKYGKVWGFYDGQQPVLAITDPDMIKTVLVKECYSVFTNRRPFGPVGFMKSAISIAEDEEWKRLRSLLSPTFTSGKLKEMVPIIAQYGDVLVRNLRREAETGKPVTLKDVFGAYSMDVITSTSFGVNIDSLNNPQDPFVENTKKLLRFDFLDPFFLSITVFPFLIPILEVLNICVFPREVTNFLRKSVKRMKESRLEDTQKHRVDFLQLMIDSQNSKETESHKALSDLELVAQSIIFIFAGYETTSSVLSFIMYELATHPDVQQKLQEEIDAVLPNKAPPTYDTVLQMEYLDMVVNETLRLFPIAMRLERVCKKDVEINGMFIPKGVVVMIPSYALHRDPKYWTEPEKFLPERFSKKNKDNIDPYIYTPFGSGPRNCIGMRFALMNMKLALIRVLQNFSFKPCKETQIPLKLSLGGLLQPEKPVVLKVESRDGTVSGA
Free fatty acid receptor 1, sequence (O14842 whole entry): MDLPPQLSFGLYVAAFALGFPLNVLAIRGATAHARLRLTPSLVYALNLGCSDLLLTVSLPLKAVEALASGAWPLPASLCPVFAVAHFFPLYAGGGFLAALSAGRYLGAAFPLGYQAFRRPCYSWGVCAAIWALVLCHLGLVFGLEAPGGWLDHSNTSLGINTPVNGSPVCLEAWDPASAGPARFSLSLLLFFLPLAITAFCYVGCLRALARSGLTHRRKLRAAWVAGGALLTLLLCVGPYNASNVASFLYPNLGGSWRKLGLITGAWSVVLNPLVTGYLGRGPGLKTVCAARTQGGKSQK
5-hydroxytryptamine receptor 5A (Homo sapiens), sequence (P47898 whole entry): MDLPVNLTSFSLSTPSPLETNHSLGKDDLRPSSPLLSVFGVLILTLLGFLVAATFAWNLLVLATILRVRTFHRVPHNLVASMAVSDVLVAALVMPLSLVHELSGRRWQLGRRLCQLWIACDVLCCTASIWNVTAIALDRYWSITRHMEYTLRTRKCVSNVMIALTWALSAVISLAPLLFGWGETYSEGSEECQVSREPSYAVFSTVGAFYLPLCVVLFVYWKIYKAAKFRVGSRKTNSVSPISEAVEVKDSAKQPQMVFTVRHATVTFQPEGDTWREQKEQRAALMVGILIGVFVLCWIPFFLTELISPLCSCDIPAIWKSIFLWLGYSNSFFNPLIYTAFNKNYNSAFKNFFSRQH

## O=C(O)CCc1cc(F)c(OCc2c(C(F)(F)F)ccn2-c2ccc(Cl)cc2)c(F)c1
[1]
  Activity: 8%
[2]
  Activity: Non-Toxic
[3]
  bioavailability: 145%
[4]
  Activity: 202 mg/dL
[5]
  Cmax: 18700 ng/mL
[6]
  Activity: Dose-dependent effect
[7]
  Activity: 17067 pg/mL
[8]
  Activity: -9%
[9]
  Activity: 201 mg/dL
[10]
  half-life: 4.72 h
[11]
  Activity: 4.6%
[12]
  half-life: 4.37 h
[13]
  Activity: -83%
[14]
  Activity: Non-Toxic
[15]
  AUC: 7430 mg/dL·min
[16]
  inhibition: 58%
[17]
  Activity: 163 mg/dL
[18]
  fraction unbound: 0.0037
[19]
  inhibition: 51%
[20]
  EC50: 3.34 µM
[21]
  fraction unbound: 0.0008
[22]
  concentration: 8.64 µM
[23]
  Activity: -3450 pg/mL
[24]
  Vd: 0.52 L/kg
[25]
  fraction unbound: 0.0017
[26]
  AUC(0-t): 47900 ng·h/mL
[27]
  half-life: 2.58 h
[28]
  INH: > 10 µM
[29]
  Activity: -16.4 mg/dL
[30]
  INH: > 10 µM
[31]
  Activity: 16966 pg/mL
[32]
  half-life: 2.87 h
[33]
  clearance: 4.9 mL/min/kg
[34]
  half-life: 2.2 h
[35]
  Activity: Non-Toxic
[36]
  EC50: 0.193 µM
